Laboratory results: ChEMBL document CHEMBL1138360, “Hypoxia-selective 3-alkyl 1,2,4-benzotriazine 1,4-dioxides: the influence of hydrogen bond donors on extravascular transport and antitumor activity” (J Med Chem, 2007)

What was measured:
[1] = Solubility in culture medium in presence of 5% fetal calf serum; type: physicochemical; settings: culture medium with 5% fetal calf serum
How it was run: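 Solubility determined at 22 °C in culture medium containing 5% fetal calf serum.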

HT-29 [2] = assay: Diffusion coefficient, D in aerobic HT29 multicellular layers; type: ADME, cell-based; settings: human
How it was run: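 Drug flux measured through HT29 multicellular layers on Teflon support membranes under 95% O2 at 37 °C, 50 µM initial donor concentration. Donor and receiver levels fitted with a diffusion model. Layer thickness estimated from flux of internal standard urea.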

HT-29 [3] = assay: Cytotoxicity against HT29 cells under hypoxic condition after 4 hrs; type: functional, cell-based; settings: Homo sapiens, HT-29, 4 h
How it was run: (§1)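 HT29 or SiHa cells exposed to drug for 4 h in 96-well plates under anoxia (H2/Pd anaerobic chamber). IC50 determined.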

SiHa [4] = assay: Cytotoxicity against SiHa cells under hypoxic condition after 4 hrs; type: functional, cell-based; settings: Homo sapiens; how it was run: as §1
HT-29 [5] = assay: Ratio of IC50 for HT29 cells in aerobic condition to IC50 for HT29 cells in hypoxic condition after 4 hrs; type: functional, Homo sapiens
How it was run: (§2)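 Aerobic and anoxic (H2/Pd chamber) IC50s measured in the same experiment after 4 h exposure, HT29 or SiHa cells. Ratio computed as aerobic IC50/anoxic IC50.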

HT-29 [6] = assay: Drug penetration in anoxic HT29 cells assessed as penetration half distance; type: ADME, cell-based; settings: human
SiHa [7] = assay: Ratio of IC50 for SiHa cells in aerobic condition to IC50 for SiHa cells in hypoxic condition after 4 hrs; type: functional, Homo sapiens; how it was run: as §2
HT-29 [8] = assay: Cell viability in anoxic HT29 cells assessed as drug level providing 10% surviving fraction by clonogenic assay; type: cell-based; settings: human
[9] = Cmax in CD1 mouse plasma at 562 umol/kg, ip; type: ADME, organism-based; set-up: dose 562 umol/kg, route intraperitoneal
How it was run: (§3)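 Single i.p. dose to homozygous nude CD-1 Foxn1nu mice, at 75 or 100% of MTD (MTD set by 1.33-fold dose steps; highest dose without death, >15% weight loss or severe morbidity in any of six mice). Total drug measured in plasma by HPLC. AUC, Cmax and terminal t½ derived noncompartmentally. Measured levels taken as free drug.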

[10] = AUC (0 to infinity) in CD1 mouse plasma at 562 umol/kg, ip; type: ADME, organism-based; set-up: dose 562 umol/kg, time infinity, route intraperitoneal; how it was run: as §3
[11] = Toxicity in ip dosed CD1 mouse; type: organism-based; settings: in vivo
How it was run: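 Single i.p. doses given to homozygous nude CD-1 Foxn1nu mice, with the vehicle formulated per compound. Doses escalated in 1.33-fold increments. MTD was defined as the highest dose causing no mortality, no body weight loss >15% and no other severe morbidity in any of six mice.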

HT-29 [12] = assay: Antitumor activity against HT29 tumor inoculated in CD1 nude mouse at 562 umol/kg, ip administered 5 mins after gamma irradiation by excision assay relative to radiation alone; type: functional, Homo sapiens
How it was run: (§4)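 HT29 xenografts in nude CD-1 mice received 20 Gy γ radiation, then a single i.p. drug dose 5 min later, at 100% or 75% of MTD. Tumors excised 18 h afterwards, dissociated to single cells and plated for clonogens/g tumor. Hypoxic cell kill = log(clonogens/g, radiation only) − log(clonogens/g, radiation + drug).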

[13] = Cmax in CD1 mouse plasma at 421 umol/kg, ip; type: ADME, organism-based; set-up: dose 421 umol/kg, route intraperitoneal; how it was run: as §3
HT-29 [14] = assay: Antitumor activity against HT29 tumor inoculated in CD1 nude mouse at 421 umol/kg, ip relative to control; type: functional, Homo sapiens
HT-29 [15] = assay: Antitumor activity against HT29 tumor inoculated in CD1 nude mouse at 421 umol/kg, ip administered 5 mins after gamma irradiation by excision assay relative to radiation alone; type: functional, Homo sapiens; how it was run: as §4
[16] = AUC (0 to infinity) in CD1 mouse plasma at 421 umol/kg, ip; type: ADME, organism-based; set-up: dose 421 umol/kg, time infinity, route intraperitoneal; how it was run: as §3
[17] = Terminal half life in CD1 mouse plasma at 421 umol/kg, ip; type: ADME, organism-based; how it was run: as §3

Compound | solubility [1] | IC50 (HT-29 [3]) | IC50 (SiHa [4]) | Ratio IC50 (HT-29 [5]) | Penetration half distance (HT-29 [6]) | Ratio IC50 (SiHa [7]) | Activity (HT-29 [8]) | other results
CCc1n[n+]([O-])c2ccc(OC)cc2[n+]1[O-].Cl | 3 mM | – | – | – | – | – | – | –
[O-][n+]1nc(CCCN2CCOCC2)[n+]([O-])c2ccccc21 | – | 2.2 µM | 1 µM | 91 | 34 µm | 132 | 3.2 µM·h | D (HT-29 [2]): 7.47 10^-7cm2/sec
[O-][n+]1nc(-c2ccccc2)[n+]([O-])c2ccccc21 | – | 4.4 µM | 2.2 µM | 2 | 34 µm | 1 | – | –
Cc1n[n+]([O-])c2ccccc2[n+]1[O-] | – | 4.1 µM | 3 µM | 67 | 34 µm | 57 | 25.3 µM·h | D (HT-29 [2]): 19.15 10^-7cm2/sec
Cl.[O-][n+]1nc(CCCN2CCCCC2)[n+]([O-])c2ccccc21 | 43 mM | – | – | – | – | – | – | –
CN(C)CCCc1n[n+]([O-])c2ccccc2[n+]1[O-] | – | 0.39 µM | 0.2 µM | 71 | 34 µm | 58 | 2.1 µM·h | –
CCc1n[n+]([O-])c2ccc(OCCOC)cc2[n+]1[O-].Cl | 3 mM | – | – | – | – | – | – | –
Cl.[O-][n+]1nc(-c2ccccc2)[n+]([O-])c2ccccc21 | 0.3 mM | – | – | – | – | – | – | –
COCCc1n[n+]([O-])c2ccc(C)cc2[n+]1[O-] | – | 6.6 µM | 1.9 µM | 63 | 34 µm | 150 | 57.9 µM·h | D (HT-29 [2]): 17.34 10^-7cm2/sec
CCc1n[n+]([O-])c2ccc(OCCCO)cc2[n+]1[O-].Cl | 10 mM | – | – | – | – | – | – | –
COc1n[n+]([O-])c2ccccc2[n+]1[O-] | – | 3.1 µM | 1.1 µM | 1 | 34 µm | 4 | – | –
Cl.[O-][n+]1nc(CCCO)[n+]([O-])c2ccccc21 | 50 mM | – | – | – | – | – | – | –
CCc1n[n+]([O-])c2ccc(OCCCN3CCOCC3)cc2[n+]1[O-].Cl | > 47 mM | – | – | – | – | – | – | –
Cc1n[n+]([O-])c2ccccc2[n+]1[O-].Cl | 28 mM | – | – | – | – | – | – | –
CCc1n[n+]([O-])c2cc(OCCN(C)C)ccc2[n+]1[O-] | – | 0.7 µM | 0.5 µM | 105 | 34 µm | 128 | 1.8 µM·h | –
CCc1n[n+]([O-])c2ccc(OC)cc2[n+]1[O-] | – | 16.8 µM | 6.8 µM | 73 | 34 µm | 175 | 69.9 µM·h | Cmax [9]: 71.5 µM; AUC(0-inf) [10]: 138 µM·h; MTD [11]: 750 µmol/kg; Activity (HT-29 [12]): 0.76%
CCc1n[n+]([O-])c2cc(OCCCO)ccc2[n+]1[O-].Cl | 17 mM | – | – | – | – | – | – | –
CCc1n[n+]([O-])c2ccc(C)cc2[n+]1[O-] | – | 11.4 µM | 3.6 µM | 63 | 34 µm | 214 | 52.4 µM·h | –
COCCc1n[n+]([O-])c2ccccc2[n+]1[O-].Cl | > 21 mM | – | – | – | – | – | – | –
CCc1n[n+]([O-])c2cc(OCCOC)ccc2[n+]1[O-].Cl | 2 mM | – | – | – | – | – | – | –
COCCCc1n[n+]([O-])c2ccccc2[n+]1[O-] | – | 6.9 µM | 2.4 µM | 86 | 34 µm | 272 | 26.7 µM·h | D (HT-29 [2]): 21.3 10^-7cm2/sec
CN(C)CCCc1n[n+]([O-])c2ccccc2[n+]1[O-].Cl | 51 mM | – | – | – | – | – | – | –
CCc1n[n+]([O-])c2ccc(OCCO)cc2[n+]1[O-].Cl | 21 mM | – | – | – | – | – | – | –
CCc1n[n+]([O-])c2cc(OCCCN3CCOCC3)ccc2[n+]1[O-].Cl | > 48 mM | – | – | – | – | – | – | –

Compound | solubility [1] | IC50 (HT-29 [3]) | IC50 (SiHa [4]) | Ratio IC50 (HT-29 [5]) | Penetration half distance (HT-29 [6]) | Ratio IC50 (SiHa [7]) | Activity (HT-29 [8]) | other results
CCc1n[n+]([O-])c2cc(OCCCO)ccc2[n+]1[O-] | – | 6.9 µM | 2.7 µM | 146 | 34 µm | 161 | 31.6 µM·h | –
[O-][n+]1nc(CCCN2CCCCC2)[n+]([O-])c2ccccc21 | – | 1 µM | 0.6 µM | 36 | 34 µm | 55 | 1.5 µM·h | D (HT-29 [2]): 6.5 10^-7cm2/sec
Cl.[O-][n+]1nc(CCCN2CCOCC2)[n+]([O-])c2ccccc21 | > 46 mM | – | – | – | – | – | – | –
[O-][n+]1nc(CCO)[n+]([O-])c2ccccc21 | – | 3.7 µM | 1.7 µM | 153 | 34 µm | 526 | 18.1 µM·h | D (HT-29 [2]): 4.41 10^-7cm2/sec
COCCc1n[n+]([O-])c2ccccc2[n+]1[O-] | – | 3.5 µM | 1.6 µM | 49 | 34 µm | 61 | 21.3 µM·h | D (HT-29 [2]): 20.89 10^-7cm2/sec; Cmax [13]: 176 µM; Activity (HT-29 [14]): 0.3%; Activity (HT-29 [15]): 0.8%; AUC(0-inf) [16]: 113 µM·h; MTD [11]: 421 µmol/kg; half-life [17]: 18 min
COc1n[n+]([O-])c2ccccc2[n+]1[O-].Cl | 23 mM | – | – | – | – | – | – | –
Cl.[O-][n+]1nc(CCN2CCOCC2)[n+]([O-])c2ccccc21 | 42 mM | – | – | – | – | – | – | –
Cc1ccc2c(c1)[n+]([O-])c(CCO)n[n+]2[O-].Cl | 7 mM | – | – | – | – | – | – | –
CCc1n[n+]([O-])c2cc(OCCN(C)C)ccc2[n+]1[O-].Cl | > 51 mM | – | – | – | – | – | – | –
CCc1n[n+]([O-])c2cc(OCCOC)ccc2[n+]1[O-] | – | 4.7 µM | 1.8 µM | 69 | 34 µm | 116 | 40.7 µM·h | –
CCc1n[n+]([O-])c2ccc(OCCO)cc2[n+]1[O-] | – | 14.4 µM | 7.9 µM | 54 | 34 µm | 203 | 97.3 µM·h | –
CCc1n[n+]([O-])c2ccccc2[n+]1[O-].Cl | 15 mM | – | – | – | – | – | – | –
Cc1ccc2c(c1)[n+]([O-])c(CCO)n[n+]2[O-] | – | 4.3 µM | 1.2 µM | 82 | 34 µm | 208 | 22.2 µM·h | –
CCc1n[n+]([O-])c2ccc(C)cc2[n+]1[O-].Cl | 4 mM | – | – | – | – | – | – | –
COCCc1n[n+]([O-])c2ccc(C)cc2[n+]1[O-].Cl | 3 mM | – | – | – | – | – | – | –
COCCCc1n[n+]([O-])c2ccccc2[n+]1[O-].Cl | 21 mM | – | – | – | – | – | – | –
Cl.[O-][n+]1nc(CCO)[n+]([O-])c2ccccc21 | 34 mM | – | – | – | – | – | – | –
CCc1n[n+]([O-])c2ccc(OCCN3CCCCC3)cc2[n+]1[O-].Cl | > 48 mM | – | – | – | – | – | – | –
CCc1n[n+]([O-])c2ccc(OCCN(C)C)cc2[n+]1[O-] | – | 1.3 µM | 0.8 µM | 307 | 34 µm | 374 | 5.1 µM·h | Cmax [13]: 55.5 µM; Activity (HT-29 [14]): 0.23%; Activity (HT-29 [15]): 0.88%; AUC(0-inf) [16]: 55.7 µM·h; MTD [11]: 562 µmol/kg; half-life [17]: 32.2 min
CCc1n[n+]([O-])c2ccc(OCCOC)cc2[n+]1[O-] | – | 17.9 µM | 14.2 µM | 120 | 34 µm | 70 | 213.2 µM·h | –
[O-][n+]1nc(CCN2CCOCC2)[n+]([O-])c2ccccc21 | – | 3.8 µM | 2.2 µM | 107 | 34 µm | 225 | 10 µM·h | –
CCc1n[n+]([O-])c2ccc(OCCCO)cc2[n+]1[O-] | – | 17 µM | 8.6 µM | 54 | 34 µm | 105 | 108.9 µM·h | –
[O-][n+]1nc(CCCO)[n+]([O-])c2ccccc21 | – | 3.7 µM | 3.1 µM | 110 | 34 µm | 85 | 30.2 µM·h | D (HT-29 [2]): 4.94 10^-7cm2/sec
CCc1n[n+]([O-])c2ccc(OCCN(C)C)cc2[n+]1[O-].Cl | > 49 mM | – | – | – | – | – | – | –
